A short description of data set [1]: Kinetic parameter KM (nM) for the MAO-B catalyzed oxidation of the compound. Format: ADME. In a few lines: (§1)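 Compound at 0.05-2.5 mM in 100 mM phosphate pH 7.4 was equilibrated 2 min at 37 °C, then 0.05 unit of purified beef liver MAO-B was added. Initial rates were followed by the rise in absorbance of the dihydropyridinium product. KM and Vmax came from Lineweaver-Burk plots. One unit converts 1 μmol benzylamine per min.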

Data set [2] in a line: Kinetic parameter Vmax (nm/min/unit of MAO-B) for the MAO-B catalyzed oxidation of the compound. Format: ADME. In a few lines:
as §1

For data set [3], the target named is T1, Amine oxidase [flavin-containing] B (Bos taurus, UniProt P56560).
T1 sequence (P56560 whole entry): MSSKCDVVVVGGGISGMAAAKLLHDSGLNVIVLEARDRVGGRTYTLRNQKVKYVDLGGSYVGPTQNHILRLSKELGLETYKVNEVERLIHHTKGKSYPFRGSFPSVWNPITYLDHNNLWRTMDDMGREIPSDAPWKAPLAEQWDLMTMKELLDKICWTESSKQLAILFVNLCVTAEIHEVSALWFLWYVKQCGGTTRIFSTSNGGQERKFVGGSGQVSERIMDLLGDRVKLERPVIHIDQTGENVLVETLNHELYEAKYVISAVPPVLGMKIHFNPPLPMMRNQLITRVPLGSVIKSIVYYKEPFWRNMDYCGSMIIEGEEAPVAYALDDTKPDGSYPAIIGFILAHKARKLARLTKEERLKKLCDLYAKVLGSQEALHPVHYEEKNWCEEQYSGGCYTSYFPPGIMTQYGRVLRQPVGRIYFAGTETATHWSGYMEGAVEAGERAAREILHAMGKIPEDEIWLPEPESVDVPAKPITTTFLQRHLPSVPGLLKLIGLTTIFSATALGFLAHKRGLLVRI
The data set is described as follows: MAO-B Inactivation property expressed as inactivation constant (K inact).

Data set [4] addresses T1, Amine oxidase [flavin-containing] B. The data set is described as follows: Inhibitory constant against monoamine Oxidase(MAO-B).
Data set [5] shares this target. Briefly: Monoamine oxidase B Inactivation property expressed as inactivation constant (K inact).
The target is the same in data set [6]. The data set is described as follows: Monoamine oxidase B Inactivation property expressed as inactivation constant (K inact) was determined at a concentration of 300-1500 uM.
The target is the same in data set [7]. Briefly: Inhibitory constant against monoamine Oxidase(MAO-B) was determined at a concentration of 300-1500 uM.
For data set [8] the target is unchanged. The data set is described as follows: Monoamine oxidase B Inactivation property expressed as inactivation constant (K inact); Not active.
For data set [9] the target is unchanged. Briefly: Inhibitory constant against monoamine Oxidase (MAO-B); Not active.
Data set [10] shares this target. The data set is described as follows: MAO-B Inactivation property expressed as inactivation constant (K inact) was determined at a concentration of 50-100 uM.
Data set [11] shares this target. The data set is described as follows: Inhibitory constant against monoamine Oxidase(MAO-B) was determined at a concentration of 50-100 uM.

Regarding `C#CC1=CCN(C)CC1`, the Km (as a rule, the substrate concentration at which the rate is half of its maximum) in data set [1] amounted to 861 µM. Further, the Vmax in data set [2] amounted to 684. For the same molecule, the kinact (usually the maximal first-order rate at which the target is inactivated) in [3] is 0.000833 s⁻¹. For the same molecule, the Ki (commonly the equilibrium dissociation constant of an inhibitor or competing ligand from its target) in data set [4] was 154 µM.
Turning to `C=CC1=CCN(C)CC1`, in data set [1], the Km came to 80 µM. In data set [2], the Vmax worked out at 190. In data set [5], the kinact was 0.00133 s⁻¹. The molecule further yielded a Ki in data set [4] of 330 µM.
Regarding `C1=C(c2ccccc2)CCN(C2CCCC2)C1`, the kinact in data set [5] is 0.00075 s⁻¹. The molecule also displayed a Ki in data set [4] of 173 µM.
As for `CN1CC=C(C#Cc2ccccc2)CC1`, the kinact in data set [3] was 0.00533 s⁻¹. The molecule also yielded a Ki in [4] of 820 µM.
As to `CCCN1CC=C(c2ccccc2)CC1`, the Km in data set [1] stood at 2000 µM. The Vmax in data set [2] was determined as 7. The inactivation rate constant (kinact) in data set [6] was 0.001 s⁻¹. Further, the affinity in [7], expressed as Ki, was 5000 µM.
Turning to `C1=C(c2ccccc2)CCN(C2CCC2)C1`, the kinact result in [8] was “Not Active”. Also, the Ki entry in data set [9] is “Not Active”.
For the molecule `C=CCN1CC=C(c2ccccc2)CC1`, in data set [5], the kinact is 0.000483 s⁻¹. Further, the Ki in data set [4] was 268 µM.
Regarding `C#CCN1CC=C(c2ccccc2)CC1`, the kinact in data set [10] is 0.004 s⁻¹. In [11], this molecule showed a Ki of 172 µM.
For the molecule `CN1CC=C(c2ccccc2)CC1`, in data set [1], the Km was 390 µM. Besides, the Vmax in [2] is reported as 204.

These data come from ChEMBL document CHEMBL1125347, “Synthesis of novel MPTP analogs as potential monoamine oxidase B (MAO-B) inhibitors” (J Med Chem, 1992).
